Data on five molecules can be found in ChEMBL document CHEMBL1138808, “Synthesis and anticancer activity of simplified indenoisoquinoline topoisomerase I inhibitors lacking substituents on the aromatic rings” (2004).

Experiment [1] can be described thus: Growth inhibitory activity against human CNSSF-539 cell line. Type of experiment: functional. An outline of the steps:
(§1)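 Growth inhibition in human cancer cell culture. GI50 is the concentration giving 50% growth inhibition. Compounds were tested at concentrations up to […].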

The target of experiment [2] is T1, DNA topoisomerase 1 (Homo sapiens) (UniProt P11387).
T1 sequence (whole entry): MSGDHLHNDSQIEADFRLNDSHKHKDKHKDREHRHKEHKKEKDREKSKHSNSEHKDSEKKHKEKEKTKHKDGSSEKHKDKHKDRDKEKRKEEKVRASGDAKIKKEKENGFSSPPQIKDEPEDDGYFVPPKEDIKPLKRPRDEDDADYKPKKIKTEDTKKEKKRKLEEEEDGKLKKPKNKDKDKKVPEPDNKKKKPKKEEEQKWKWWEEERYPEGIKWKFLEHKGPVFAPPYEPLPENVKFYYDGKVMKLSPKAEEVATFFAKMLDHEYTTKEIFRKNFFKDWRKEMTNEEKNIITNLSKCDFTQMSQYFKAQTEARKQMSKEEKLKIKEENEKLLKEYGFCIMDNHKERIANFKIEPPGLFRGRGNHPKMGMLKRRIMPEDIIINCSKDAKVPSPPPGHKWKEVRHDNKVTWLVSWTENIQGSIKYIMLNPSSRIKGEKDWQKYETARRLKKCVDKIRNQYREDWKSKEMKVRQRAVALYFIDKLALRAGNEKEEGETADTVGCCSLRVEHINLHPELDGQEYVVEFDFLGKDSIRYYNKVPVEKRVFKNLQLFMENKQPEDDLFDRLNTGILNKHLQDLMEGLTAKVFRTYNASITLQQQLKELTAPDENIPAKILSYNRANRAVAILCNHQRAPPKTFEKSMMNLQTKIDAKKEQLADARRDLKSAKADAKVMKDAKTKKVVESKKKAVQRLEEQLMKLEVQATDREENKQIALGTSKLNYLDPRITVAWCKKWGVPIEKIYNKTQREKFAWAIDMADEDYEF
Briefly: Induction of topoisomerase I mediated DNA cleavage; Activity similar to 1 uM camptothecin; weak activity.

The test system of experiment [3] is Panel (Carcinoma cell lines). Briefly: Mean graph mid point for growth inhibition of human cancer cell lines. It counts as functional. Set-up: unit not given here. An outline of the steps:
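Mean graph midpoint of growth inhibition, taken across all human cancer cell lines successfully tested. Compounds were tested at concentrations up to […], and GI50 is the concentration giving 50% growth inhibition.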

Experiment [4] concerns HOP-62. Kind of experiment: Growth inhibitory activity against human lung HOP-62 cell line. Type of experiment: functional. An outline of the steps:
as §1

For experiment [5], the system named is SN12C. Kind of experiment: Growth inhibitory activity against human renal SN12C cell line. Type of experiment: functional. An outline of the steps: as §1
Experiment [6] has as its system HCT-116. Kind of experiment: Growth inhibitory activity against human colon HCT116 cell line. It counts as functional. An outline of the steps: as §1
Experiment [7] relates to OVCAR-3. Briefly: Growth inhibitory activity against human ovarian OVCAR-3 cell line. It counts as functional. In outline: as §1
The subject of experiment [8] is DU-145. Kind of experiment: Growth inhibitory activity against human prostate DU-145 cell line. It counts as functional. An outline of the steps:
as §1

Experiment [9] concerns UACC-62. Kind of experiment: Growth inhibitory activity against human melanoma UACC-62 cell line. Type of experiment: functional. An outline of the steps:
as §1

In experiment [10] the test system is MDA-MB-435. Kind of experiment: Growth inhibitory activity against human breast MDA-MB-435 cell line. Type of experiment: functional. In outline:
as §1

In experiment [11] the target is T1, DNA topoisomerase 1 (Homo sapiens). Briefly: Induction of topoisomerase I mediated DNA cleavage; Activity similar to 1 uM camptothecin.
The target is the same in experiment [12]. Briefly: Induction of topoisomerase I mediated DNA cleavage; weak activity.

As for `O=C1c2ccccc2-c2c1c1ccccc1c(=O)n2CCCl`, the 50% growth inhibitory concentration (GI50) – broadly, the concentration that inhibits growth by half – in experiment [1] came out at 2.24 µM. Further, in experiment [2], the DNA cleavage result was “+/-”.

As to `CCn1c2c(c3cc(OC)c(OC)cc3c1=O)C(=O)c1cc3c(cc1-2)OCO3`, the GI50 in experiment [1] was 2 µM; in experiment [4], 2.2 µM; in experiment [5] it was 3.6 µM; in [6] it was 2.6 µM; in experiment [7] it was 3 µM; in experiment [8], 2.3 µM. For the same molecule, the values for the GI50 in [9] and in [10] were 2.1 µM and 2.6 µM, respectively. For the same molecule, the “Mean graph mid point” value in [3] turned out to be 2.4. Besides, the DNA cleavage entry in [2] is “+/-”.

`O=C1c2ccccc2-c2c1c1ccccc1c(=O)n2CCCn1ccnc1` showed a GI50 in experiment [1] of 2.34 µM. The “Mean graph mid point” value in experiment [3] is reported as 1.86. Besides, in experiment [11], the DNA cleavage result is “Activity similar to 1 uM camptothecin”.

As for `O=C1c2ccccc2-c2c1c1ccccc1c(=O)n2CCNCCO`, the GI50 in experiment [1] amounted to 1.65 µM; in [4] it was 1.62 µM; in experiment [5], 0.95 µM; in experiment [6] it was 1.12 µM; in experiment [7] it was 3.85 µM; in experiment [8], 1.28 µM. Also, the GI50 in experiment [9] is 1.42 µM; in experiment [10], 2.56 µM. For the same molecule, in [3], the “Mean graph mid point” value was 1.9. The DNA cleavage entry in experiment [12] was “Weak activity”.

Take `O=C1c2ccccc2-c2c1c1ccccc1c(=O)n2CCN1CCNCC1`: the GI50 amounted to 1.99 µM in [1]; 1.91 µM in [4]; 2.19 µM in [5]; 0.58 µM in experiment [6]; 1.12 µM in experiment [7]; 3.09 µM in experiment [8]. Besides, the values for the GI50 in experiment [9] and in [10] were 1.38 µM and 1.95 µM, respectively. Also, in experiment [3], the “Mean graph mid point” value is 1.86. Moreover, the DNA cleavage result in [12] was “Weak activity”.
